Data: PMC2922024 (Neuroscience letters, 2010)
Positions of bridges follow the written chain, without caps; N, C: chain ends. Residues, ends and D or L forms follow the SMILES beside them.

Columns and labels:
[1] = Free GsMTx4 in media with or without serum; assay type: in vitro ADME
PC12 cells = assay: Neurite outgrowth from PC12 cells; assay type: cell-based, rat; settings: NGF 50 ng/ml alone, 48 h
Outline: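 Rat PC12 cells were grown in high-glucose DMEM with 10% FBS, penicillin/streptomycin and 10 mM Hepes at 37 °C in 5% CO2. They were seeded at 4 × 10^4 per well, adhered overnight, then left untreated or given NGF (50 ng/ml final) for 48 h. Phase-contrast images were scored blinded: three random fields per well, at least 4 wells, fields of more than 10 cells, at least 250 cells per experiment. The percentage was calculated per image, and the longest neurite per bearing cell was averaged. Groups were compared by one-way ANOVA with Tukey–Kramer.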

Row | Molecule | free concentration ([1]; culture media with 10% serum, mean (total) concentration 100 μM GsMTx4) | free drug concentration in media as share of the total ([1]; media with 10% serum) | length of the longest neurite per NBC (PC12 cells; untreated approximately 10 μm) | percentage of neurite bearing cells (PC12 cells; untreated ~1%)
1 | CC(C)C[C@@H]1NC(=O)[C@@H](NC(=O)CN)CSSC[C@@H]2NC(=O)[C@@H]3CSSC[C@@H](C(=O)N[C@@H](CC(N)=O)C(=O)N[C@@H](Cc4ccccc4)C(=O)N[C@@H](CO)C(=O)N[C@@H](Cc4ccccc4)C(N)=O)NC(=O)[C@H](CC(C)C)NC(=O)[C@H](CCCCN)NC(=O)[C@H](Cc4ccccc4)NC(=O)[C@H](CC(C)C)NC(=O)[C@H](CCCCN)NC(=O)[C@H](CO)NC(=O)[C@H](CSSC[C@H](NC(=O)[C@H](CCCCN)NC(=O)[C@H](Cc4c[nH]c5ccccc45)NC(=O)[C@H](Cc4c[nH]c5ccccc45)NC(=O)[C@H](Cc4ccccc4)NC(=O)[C@H](CCC(=O)O)NC1=O)C(=O)N[C@@H](CC(N)=O)C(=O)N1CCC[C@H]1C(=O)N[C@@H](CC(N)=O)C(=O)N[C@@H](CC(=O)O)C(=O)N[C@@H](CC(=O)O)C(=O)N[C@@H](CCCCN)C(=O)N3)NC(=O)[C@H](CCCCN)NC(=O)[C@H](CC(C)C)NC(=O)[C@H](CCCCN)NC(=O)[C@@H]1CCCN1C(=O)[C@H](CCCNC(=N)N)NC2=O [GsMTx4] (H-GCLEFWWKCNPNDDKCCRPKLKCSKLFKLCNFSF-NH2; disulfide 2-17, 9-23, 16-30) | ~ 5 μM | about 5% | – | –
2 | nerve growth factor (protein, UniProt P01139 122-241, looked up, Beta-nerve growth factor) Beta-nerve growth factor: SSTHPVFHMGEFSVCDSVSVWVGDKTTATDIKGKEVTVLAEVNINNSVFRQYFFETKCRASNPVESGCRGIDSKHWNSYCTTTHTFVKALTTDEKQAAWRFIRIDTACVCVLSRKATRRG | – | – | ~ 20 μm | ~ 20%
